Bioassay records deposited in PubChem by The Scripps Research Institute Molecular Screening Center.
This is a sample that favours compounds with a hit; in the whole collection about 2.5% have one here.
TCR-CD3 inh – inhibitors of human TCR-CD3 interaction | TAMRA-labeled TCR probe fluorescence, biochemical | inhibition, % at 9.4 µM | hit rate 0.37% among 360,000 | AID 651800; in the data active = inhibition above about 19%;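 also: recombinant mutant TCR 2C K166C tagged with TAMRA read by polarization; 0% = receptor in buffer alone and 100% = receptor with positive control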
HTRA1 inh – HTRA1 (human) protease inhibition. Q92743. recombinant HTRA1, FP-rhodamine activity-based probe, fluorescence polarization. inhibition, % at 5.96 µM. hit rate 0.5% among 340,000. AID 504803; in the data active = inhibition above about 36%;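 also: 0% = enzyme with DMSO and 100% = wells lacking enzyme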
Target sequence (Q92743 whole entry, looked up): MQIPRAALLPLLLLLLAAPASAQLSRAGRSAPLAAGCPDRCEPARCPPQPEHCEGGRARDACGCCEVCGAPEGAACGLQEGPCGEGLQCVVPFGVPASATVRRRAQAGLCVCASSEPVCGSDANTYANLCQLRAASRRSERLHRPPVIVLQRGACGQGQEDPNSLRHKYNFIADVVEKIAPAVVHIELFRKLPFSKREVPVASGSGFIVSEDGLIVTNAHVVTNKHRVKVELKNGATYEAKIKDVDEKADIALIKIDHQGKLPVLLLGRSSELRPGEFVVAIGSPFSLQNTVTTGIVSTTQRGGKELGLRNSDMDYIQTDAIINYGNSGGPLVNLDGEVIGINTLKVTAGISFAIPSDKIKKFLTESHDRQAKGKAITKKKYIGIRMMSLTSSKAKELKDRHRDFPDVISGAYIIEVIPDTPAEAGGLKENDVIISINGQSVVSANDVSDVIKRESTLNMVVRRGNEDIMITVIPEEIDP
mABHD4 FP – inhibits mouse alpha/beta hydrolase domain 4. purified mABHD4, FP-Rh probe fluorescence polarization. inhibition, % at 8.92 µM. hit rate 0.54% among 370,000. AID 720543;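 active = inhibition exceeding the mean over every tested compound plus 3 SD, cut at about 30% in these data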;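 also: 0% = plate median of compound wells and 100% = S159A mutant with DMSO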
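System: mouse ABHD4 enzyme, wild type / Medium: HEPES pH 7.0, NaCl, Pluronic buffer / Reagent: FP-Rh activity-based fluorescent probe / Control set: S159A mutant high control, sample median low control / Detection: fluorescence polarization with parallel and perpendicular emission, 525/598 nm / Schedule: 45 min + 60 min at 25 °C / Compound dosing: 8.92 µM, single dose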
PRMT1 FP inh – blocks human protein arginine methyltransferase 1. Q99873. recombinant PRMT1, activity-based probe fluorescence polarization. inhibition, % at 2.79 µM. hit rate 1.3% among 370,000. AID 652257;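 active = inhibition above about 21% made by adding two undisclosed values, limit read from the data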
SIAE primary – inhibitors of human sialic acid acetylesterase SIAE; Q9HAT2; SIAE FP-Rh probe binding, fluorescence polarization; inhibition, % at 9.66 µM; hit rate 0.69% among 370,000;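 active = inhibition above a cutoff: mean of compounds within the control limits plus 3 SD of those, cut at about 17% in these data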;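 also: 0% = plate median of compound wells and 100% = probe without SIAE protein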
PRMT1 inh conf – PRMT1 (human) inhibition, FP confirmation | shares compounds with PRMT1 FP inh | recombinant His-PRMT1, activity-based probe fluorescence polarization | inhibition, % at 2.79 µM | hit rate 42% among 3,300 | AID 687036;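 active = mean inhibition across replicates above the hit cutoff derived for the earlier primary screen, cut at about 22% in these data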
Numbers without * were called inactive; . = no result given.

SMILES	TCR-CD3 inh	HTRA1 inh	mABHD4 FP	PRMT1 FP inh	SIAE primary	PRMT1 inh conf
Cc1ccc(CN(C)C(=O)c2ccccc2Oc2ccccc2)o1	4	-10	5	34*	1	14
CC(NC(=O)Cc1ccccc1)C(=O)O (stereo unspecified)	3	4	2	2	2	.
O=Cc1s/c(=N\S(=O)(=O)c2ccccc2)n(CCCCl)c1Cl	4	-18	3	43*	-6	37*
c1cc(SSc2ccncc2)ccn1	3	3	7	87*	7	83*
CCOC(=O)C1(C)C=C(Nc2ccc(OC)cc2)C(=O)N1c1ccc(OC)cc1 (stereo unspecified)	2	2	4	-4	11	.
O=C1CCC[C@H]2C[C@H](NCc3ccc(F)cc3F)CC[C@]23CCCN13	.	.	1	5	0	.
CC(=O)OCC1=C(C(=O)O)N2C(=O)C(NC(=O)COc3ccc(F)cc3)C2SC1 (stereo unspecified)	6	-17	-2	37*	1	48*
O=c1c(-c2ccc(O)cc2)coc2cc(O)cc(O)c12	-8	-2	2	2	-6	.
O=C(CCN1CCc2ccccc2C1)c1ccc2c(c1)OCCO2	.	4	.	.	.	.
COCCCOc1cc(NCc2ccccc2)c2ncn(C(C)C)c2c1	3	5	8	0	4	.
COC(=O)C(NNc1ccccc1C)(NC(=O)c1ccc(F)cc1)C(F)(F)F (stereo unspecified)	0	-3	0	50*	1	10
COC(=O)c1cc(N2CCN(C)CC2)nc2ccccc12	8	3	7	83*	-2	5
COc1ccc2cc(C(=O)Nc3ccc(S(N)(=O)=O)cc3)sc(=O)c2c1OC	1	-27	-58	2	-51	.
O=C1CC2(CCN(S(=O)(=O)c3ccccc3F)CC2)Oc2ccccc21	-4	-6	3	1	3	.
COC(=O)c1c(-c2ccc(OC)cc2)c2c(c3c4cc(OC)ccc4n(C(=O)c4ccccc4)c13)C(=O)N(C)C2	-8	.	2	-3	-1	.
O=C(CSCc1ccco1)Nc1cc(C(F)(F)F)ccc1N1CCOCC1	3	-3	-1	66*	4	40*
CC(CCN1CCC(C(O)(c2ccccc2)c2ccccc2)CC1)Oc1cc(F)cc(F)c1 (stereo unspecified)	.	.	8	0	4	.
Cc1cc(O)ccc1-c1ccc2nncn2c1	6	.	5	-3	4	.
O=C1C=C(O)c2cccc3cccc1c23	1	14	15	48*	6	9
Cc1cc(=O)[nH]c(SCn2nnc3ccccc3c2=O)n1	1	-6	-8	31*	2	6
COc1ccc(OCC(CO)N2CCN(c3ccccc3)CC2)cc1 (stereo unspecified)	0	6	-8	-8	8	.
CCCc1cc(=O)oc2cc(OCC(=O)NCCc3c[nH]c4ccccc34)ccc12	0	-5	3	2	-19	.
O=C1C(Cl)=C(Nc2ccccc2O)C(=O)N1CCc1ccccc1	5	-7	21	30*	-6	54*
CC(=O)Nc1ccc(SCC(=O)N(CCC#N)c2ccc(C)cc2)cc1	-10	-8	-6	39*	-8	16
COc1ccc(C(=O)OCCOc2cccc(Cl)c2)cc1S(=O)(=O)N1CCOCC1	-1	-13	-10	-1	3	.
COc1ccc(CC(=O)Nc2nc3ccccc3[nH]2)cc1	2	0	-1	-8	2	.
COc1cccc(/C=N/Nc2ccccc2C(=O)O)c1O	5	2	10	2	-1	.
COc1ccc(CC(=O)Nc2ncc([N+](=O)[O-])s2)cc1OC	-6	6	5	47*	-7	21
Fc1cc(F)c(C2SCCN2C(=S)Nc2cccc(C(F)(F)F)c2)c(F)c1 (stereo unspecified)	12	-13	-11	78*	-5	9
O=C(Nc1cccc(S(=O)(=O)Nc2ccccc2F)c1)c1ccc2ccccc2n1	-1	-49	-17	43*	-12	12
